For 15 molecules, IC50 results are on record in ChEMBL document CHEMBL3784932, “Design, synthesis and docking studies of novel dipeptidyl boronic acid proteasome inhibitors constructed from αα- and αβ-amino acids” (Bioorg Med Chem Lett, 2016).

Test [1] concerns the target T1, Proteasome Macropain subunit MB1 (Homo sapiens, UniProt P28074).
T1 sequence (P28074 whole entry): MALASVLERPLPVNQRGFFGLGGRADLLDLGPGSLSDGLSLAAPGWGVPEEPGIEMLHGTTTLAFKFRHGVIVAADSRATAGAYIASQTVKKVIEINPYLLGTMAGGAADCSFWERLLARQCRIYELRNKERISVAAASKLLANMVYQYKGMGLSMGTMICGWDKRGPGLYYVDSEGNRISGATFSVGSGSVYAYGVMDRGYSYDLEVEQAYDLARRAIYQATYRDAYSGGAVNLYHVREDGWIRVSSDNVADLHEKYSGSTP
Briefly: Inhibition of chymotrypsin like activity of human erythrocyte-derived 20S proteasome preincubated for 10 mins using Suc-LLVY-AMC as substrate after 60 mins by fluorescence assay. The essentials:
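Enzymatic IC50 from eight inhibitor concentrations, each point assayed in duplicate; β5 (chymotrypsin-like) subunit of human proteasome.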

The nature of test [2]: Cytotoxicity against human U266 cells after 72 hrs by MTS assay. It is filed as functional, cell-based. As to conditions: U-266, 72 h; call rule not given here. The essentials: (§1)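 Cellular IC50 from a ten-concentration series, each concentration tested in triplicate.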
Test [3] can be described thus: Cytotoxicity against human ARH77 cells after 72 hrs by MTS assay. It is filed as functional, cell-based. Particulars: ARH-77, 72 h. The essentials: as §1
Test [4] is described as follows: Cytotoxicity against human RPMI8226 cells after 72 hrs by MTS assay. It is filed as functional, cell-based. As to conditions: RPMI-8226, 72 h. The essentials: as §1

Consider `O=C(N[C@@H](Cc1ccccc1)C(=O)N[C@H](CB(O)O)c1ccccc1)c1ccccc1`, for which the IC50 entry in test [1] was “Not Active”. On the same count and under the same terms, for `O=C(N[C@@H](Cc1ccccc1)C(=O)N[C@@H](CCc1ccccc1)CB(O)O)c1ccccc1` the value was “Not Active”; for `O=C(N[C@@H](Cc1ccccc1)C(=O)N[C@H](CB(O)O)c1ccccc1)c1cnccn1`, “Not Active”. Turning to `CC(C)C[C@@H](NC(=O)CC(NC(=O)[C@H]1CCCc2ccccc21)c1cccc(F)c1)B(O)O` (some centres undefined), in test [1] (read-out: IC50), the half-inhibitory concentration (IC50) is 1.02 nM. Consider `O=C(N[C@@H](Cc1ccccc1)C(=O)N[C@@H](CCc1ccccc1)CB(O)O)c1cnccn1`, for which the half-inhibitory concentration (IC50) entry in test [1] was “Not Active”. With `COCCC(=O)N[C@@H](Cc1ccccc1)C(=O)N[C@@H](CC(C)C)B(O)O`, the IC50 worked out at 8.47 nM in test [1] (read-out: IC50), 11.5 nM in test [2], 9.03 nM in test [3] and 7.32 nM in test [4]. For `COCC(=O)N[C@@H](Cc1ccccc1)C(=O)N[C@@H](CC(C)C)B(O)O` the same measures were 6.31 nM, 6.04 nM, 5.72 nM and 4.56 nM. On to `CC(C)C[C@H](NC(=O)[C@H](Cc1ccccc1)NC(=O)CC(C)(C)C)B(O)O`, for which the IC50 is 4.69 nM in test [1] (read-out: IC50), 8.01 nM in test [2] and 8.31 nM in test [3].

On to `CC(C)C[C@H](NC(=O)[C@H](Cc1ccccc1)NC(=O)c1cnccn1)B(O)O` [BORTEZOMIB], for which the values for the IC50 in test [2] and in test [3] were 5.73 nM and 6.07 nM, respectively. Regarding `CC(C)C[C@H](NC(=O)[C@H](Cc1ccccc1)NC(=O)[C@H]1CCCc2ccccc21)B(O)O`, the IC50 in test [1] (read-out: IC50) stood at 1.2 nM. `CC(C)C[C@@H](CB(O)O)NC(=O)[C@H](Cc1ccccc1)NC(=O)c1cnccn1`: the IC50 entry in test [1] is “Not Active”. `CC(C)C[C@H](NC(=O)[C@H](Cc1ccccc1)NC(=O)C1CCCC1)B(O)O`: the IC50 in test [1] (read-out: IC50) was 4.82 nM; in test [2], 2.48 nM; in test [3], 3.87 nM. With `CC(C)C[C@H](NC(=O)[C@H](Cc1ccccc1)NC(=O)c1cccc2c1CCCC2)B(O)O`, the IC50 in test [1] (read-out: IC50) came to 1.6 nM. On to `CCCC(=O)N[C@@H](Cc1ccccc1)C(=O)N[C@@H](CC(C)C)B(O)O`, for which the IC50 in test [1] (read-out: IC50) amounted to 6.94 nM; in test [2], 8.51 nM; in test [3] it was 7.87 nM; in test [4], 5.61 nM. `CC(C)C[C@@H](CB(O)O)NC(=O)[C@H](Cc1ccccc1)NC(=O)c1ccccc1`: the IC50 result in test [1] is reported as “Not Active”.
